The text below walks through data of ChEMBL document CHEMBL1765023, “Acetyl analogs of combretastatin A-4: synthesis and biological studies” (Bioorg Med Chem, 2011).

The test system of one series is B16. Kind of series: Cytotoxicity against mouse B16 cells by MTT assay. Format: functional, cell-based. (In general: Tetrazolium assays rely on reduction of a dye to a coloured formazan, in cell work by metabolically active cells.)
Another series deals with L1210. Description: Cytotoxicity against mouse L1210 cells by MTT assay. The format is functional, cell-based.
Series [1] can be described thus: Induction of microtubule depolymerization in […] cells for 18 hrs by indirect immunofluorescence microscopic analysis. Format: cell-based. The procedure, abridged:
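Uses A-10 cells, a non-transformed line that arrests in interphase under microtubule-targeting agents. Cells were treated for 18 h and interphase microtubules were visualized by indirect immunofluorescence microscopy, with vehicle-treated controls. Depolymerization was screened at concentrations below 30 µM. For EC50, a range of concentrations was tested, and EC50 is the concentration causing 50% loss of cellular microtubules by microscopy.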

Series [2] in a line: Ratio of EC50 for microtubule depolymerization in […] cells to IC50 for human MDA-MB-435 cells.
The nature of series [3]: Solubility of the compound in water by multiscreen solubility. Format: physicochemical. The procedure, abridged:
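Aqueous solubility was measured with a modified Multiscreen Solubility filter-plate protocol. The assay ceiling is 500 µM, and two independent experiments were run.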

The test system of series [4] is Mus musculus. Kind of series: Toxicity in DBA2 mouse assessed as change in platelet count at 75 mg/kg, ip QD administered on alternate days for 17 days measured on day 23 relative to control. Format: organism-based. Set-up: dose 75 mg/kg, route intraperitoneal. The conditions noted are these: in vivo, 408 h. The procedure, abridged:
(§1)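 Healthy female DBA2 mice, 5–7 weeks old, five per group, received 75 mg/kg ip on days 1, 5, 9, 13 and 17. Vehicle was PET (PEG400/ethanol/Tween 80, 6:3:1), 5% glucose and DMSO, with final ethanol 15% and DMSO 10%. Controls received 100 µL vehicle. Body weight was measured every other day. At sacrifice on day 23, blood counts (hematocrit, WBC, granulocytes, platelets) and liver, kidney and spleen appearance and weight were assessed.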

Series [5] concerns Mus musculus. Description: Toxicity in DBA2 mouse assessed as change in body weight at 75 mg/kg, ip QD administered on alternate days for 17 days measured on day 23 relative to control. Format: organism-based. Set-up: dose 75 mg/kg, route intraperitoneal. The conditions noted are these: in vivo, 408 h. A digest of the protocol: as §1
Series [6] has as its system Mus musculus. Kind of series: Toxicity in DBA2 mouse assessed as change in color, weight and size in liver at 75 mg/kg, ip QD administered on alternate days for 17 days measured on day 23 relative to control. More on the design: dose 75 mg/kg, route intraperitoneal. As to conditions: in vivo, 408 h. Format: organism-based. A digest of the protocol:
as §1

The test system of series [7] is Mus musculus. Kind of series: Toxicity in DBA2 mouse assessed as change in color, weight and size in kidney at 75 mg/kg, ip QD administered on alternate days for 17 days measured on day 23 relative to control. Set-up: dose 75 mg/kg, route intraperitoneal. Format: organism-based. As to conditions: in vivo, 408 h. A digest of the protocol:
as §1

The test system of series [8] is Mus musculus. Description: Toxicity in DBA2 mouse assessed as change in color, weight and size in spleen at 75 mg/kg, ip QD administered on alternate days for 17 days measured on day 23 relative to control. Format: organism-based. More on the design: dose 75 mg/kg, route intraperitoneal. As to conditions: in vivo, 408 h. A digest of the protocol: as §1
Series [9] relates to Mus musculus. Kind of series: Toxicity in DBA2 mouse assessed as change in hematocrit at 75 mg/kg, ip QD administered on alternate days for 17 days measured on day 23 relative to control. Format: organism-based. Set-up: dose 75 mg/kg, route intraperitoneal. As to conditions: in vivo, 408 h. A digest of the protocol: as §1
For series [10], the system named is Mus musculus. Kind of series: Toxicity in DBA2 mouse assessed as change in white blood count at 75 mg/kg, ip QD administered on alternate days for 17 days measured on day 23 relative to control. The format is organism-based. More on the design: dose 75 mg/kg, route intraperitoneal. As to conditions: in vivo, 408 h. The procedure, abridged:
as §1

Series [11] deals with Mus musculus. Kind of series: Toxicity in DBA2 mouse assessed as change in granulocyte count at 75 mg/kg, ip QD administered on alternate days for 17 days measured on day 23 relative to control. The format is organism-based. More on the design: dose 75 mg/kg, route intraperitoneal. The conditions noted are these: in vivo, 408 h. The procedure, abridged:
as §1

Values after ≈ are worked out from the molar mass of the structure shown.

Consider `COc1cc(/C(=C\c2ccc(F)cc2)C(C)=O)cc(OC)c1OC`, for which the half-maximal inhibitory concentration (IC50) (usually the concentration that inhibits the measured activity by half) came out at 65 µM in the series on B16 and 43 µM in the series on L1210.

In the case of `COc1cc(/C(=C\c2ccc(Cl)c(Cl)c2)C(C)=O)cc(OC)c1OC`, the concentration for half-maximal inhibition (IC50) with B16 worked out at 6.4 µM; in the series with L1210, 4 µM.

With `COc1ccc(OC)c(/C=C(/C(C)=O)c2cc(OC)c(OC)c(OC)c2)c1`, the concentration for half-maximal inhibition (IC50) in the series on B16 was determined as 4 µM; with L1210, 3.7 µM.

Consider `COc1ccc(/C=C(/C(C)=O)c2cc(OC)c(OC)c(OC)c2)cc1[N+](=O)[O-]`, for which the IC50 in the series on B16 was 3.8 µM; with L1210 it was 3.1 µM.

Turning to `COc1cc(OC)c(/C=C(/C(C)=O)c2cc(OC)c(OC)c(OC)c2)c(OC)c1`, the half-inhibitory concentration (IC50) in the series with B16 was > 100 µM; with L1210, 3.7 µM.

As for `COc1cc(/C(=C\c2ccc(Br)cc2)C(C)=O)cc(OC)c1OC`, the IC50 with B16 is 19 µM; with L1210, 4 µM.

Take `COc1ccc(/C=C(/C(C)=O)c2cc(OC)c(OC)c(OC)c2)cc1`: it took 18.6 µM to reach a half-maximal effect in series [1] (EC50). Moreover, in series [2], the Ratio is recorded as 53. For the same compound, the concentration in solution in series [3] (solubility) was 319 µM (≈ 109 µg/mL). Also, the 50% inhibitory concentration (IC50) was 7.3 µM with B16 and 0.38 µM with L1210.

In the case of `COc1cccc(/C=C(/C(C)=O)c2cc(OC)c(OC)c(OC)c2)c1`, the figures for the IC50 in the series on B16 and in the series with L1210 were 31 µM and 39 µM, respectively.

`COc1ccc(/C=C(/C(C)=O)c2cc(OC)c(OC)c(OC)c2)cc1O[Si](C)(C)C(C)(C)C`: the 50% inhibitory concentration (IC50) is 5.1 µM in the series with B16 and 0.18 µM with L1210.

In the case of `COc1cc(/C(=C\c2ccccc2)C(C)=O)cc(OC)c1OC`, the 50% inhibitory concentration (IC50) in the series on B16 turned out to be 25 µM; in the series with L1210 it was 5.4 µM.

With `COc1cc(/C(=C\c2cccc([N+](=O)[O-])c2)C(C)=O)cc(OC)c1OC`, the values for the IC50 in the series with B16 and with L1210 were 3.8 µM and 3.3 µM, respectively.

Turning to `COc1cc(/C(=C\c2ccc(C#N)cc2)C(C)=O)cc(OC)c1OC`, the IC50 with B16 came to 29 µM; in the series with L1210 it was 8 µM.

With `COc1ccccc1/C=C(/C(C)=O)c1cc(OC)c(OC)c(OC)c1`, the IC50 is 41 µM in the series with B16 and 40 µM in the series on L1210.

Consider `COc1ccc(/C=C(/C(C)=O)c2cc(OC)c(OC)c(OC)c2)cc1OC`, for which the IC50 in the series with B16 amounted to 42 µM; in the series on L1210, 37 µM.

For `COc1cc(/C(=C\c2cccc(Br)c2)C(C)=O)cc(OC)c1OC`, the half-inhibitory concentration (IC50) turned out to be 39 µM in the series on B16 and 35 µM with L1210.

Consider `COc1cc(/C(=C\c2ccc(C)cc2)C(C)=O)cc(OC)c1OC`, for which the Activity result in the series on Mus musculus [4], in the series with Mus musculus [5], with Mus musculus [6], with Mus musculus [7], with Mus musculus [8] and in the series on Mus musculus [9] was “Non-toxic” throughout. The Activity entry in the series with Mus musculus [10] and in the series on Mus musculus [11] was “Non-toxic” in each case. It took 5.6 µM to reach a half-maximal effect in [1] (EC50). Further, in [2], the Ratio is 59. Further, in [3], the solubility (as a rule, the concentration that dissolves in the medium under given conditions) was 443 µM (≈ 145 µg/mL). The figures for the 50% inhibitory concentration (IC50) in the series with B16 and with L1210 were 2.9 µM and 0.36 µM, respectively.

In the case of `COc1cc(/C(=C\c2ccc([N+](=O)[O-])cc2)C(C)=O)cc(OC)c1OC`, the half-maximal inhibitory concentration (IC50) with B16 and with L1210 was 18 µM throughout.

For `COc1cc(/C=C(/C(C)=O)c2cc(OC)c(OC)c(OC)c2)cc(OC)c1OC`, the 50% inhibitory concentration (IC50) in the series on B16 was found to be 23 µM; in the series with L1210, 7.2 µM.

`COc1cc(/C(=C\c2ccc(Cl)cc2)C(C)=O)cc(OC)c1OC`: the IC50 came out at 7.4 µM in the series with B16 and 5 µM with L1210.
